Source: ChEMBL document CHEMBL1140204, “Discovery of boronic acids as novel and potent inhibitors of fatty acid amide hydrolase” (J Med Chem, 2008)
Calls of active or inactive are those of the source. The rule behind the calls is not given here.

How the values were obtained:
[1] = biological target: T1, Fatty-acid amide hydrolase 1 (Rattus norvegicus, UniProt P97612); experiment: Inhibition of Wistar rat brain FAAH assessed as [3H]arachidonoylethanolamide hydrolysis
T1 sequence (P97612 whole entry): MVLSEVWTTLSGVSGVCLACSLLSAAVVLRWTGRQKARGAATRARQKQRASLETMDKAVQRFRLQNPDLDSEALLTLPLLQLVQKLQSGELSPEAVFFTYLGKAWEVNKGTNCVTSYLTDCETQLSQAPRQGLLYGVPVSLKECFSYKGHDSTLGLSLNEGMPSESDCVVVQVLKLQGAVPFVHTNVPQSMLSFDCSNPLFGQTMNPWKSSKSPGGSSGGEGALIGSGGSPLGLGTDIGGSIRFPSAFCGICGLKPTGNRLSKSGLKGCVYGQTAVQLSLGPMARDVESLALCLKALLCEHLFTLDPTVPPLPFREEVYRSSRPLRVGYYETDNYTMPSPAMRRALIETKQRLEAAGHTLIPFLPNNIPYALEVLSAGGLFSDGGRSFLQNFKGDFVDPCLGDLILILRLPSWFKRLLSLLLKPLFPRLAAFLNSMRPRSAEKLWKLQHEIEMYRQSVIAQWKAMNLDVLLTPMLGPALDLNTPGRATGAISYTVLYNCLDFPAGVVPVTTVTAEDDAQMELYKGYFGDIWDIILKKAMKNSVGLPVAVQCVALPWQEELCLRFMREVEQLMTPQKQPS

[2] = biological target: T2, Monoglyceride lipase (Homo sapiens) (UniProt Q99685); experiment: Inhibition of human recombinant MGL assessed as residual enzyme activity at 1 mM
T2 sequence (whole entry): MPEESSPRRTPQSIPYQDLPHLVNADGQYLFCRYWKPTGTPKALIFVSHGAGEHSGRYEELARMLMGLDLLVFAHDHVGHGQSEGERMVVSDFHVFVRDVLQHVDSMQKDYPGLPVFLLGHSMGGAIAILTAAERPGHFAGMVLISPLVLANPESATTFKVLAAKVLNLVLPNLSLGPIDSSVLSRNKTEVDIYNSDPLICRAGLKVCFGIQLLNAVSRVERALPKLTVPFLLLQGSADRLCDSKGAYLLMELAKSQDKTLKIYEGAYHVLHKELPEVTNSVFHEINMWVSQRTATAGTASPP

Monoglyceride lipase = biological target: T3, Monoglyceride lipase (Homo sapiens, UniProt Q99685); experiment: Inhibition of human recombinant MGL
T3 sequence (Q99685 whole entry): T2 sequence (whole entry)

[3] = biological target: T2, Monoglyceride lipase (Homo sapiens); experiment: Inhibition of human recombinant MGL at 100 uM
In short: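 Human recombinant MGL as enzyme source with 2-AG as substrate. Single-concentration screen at 100 µM, expressed as percent inhibition. Mean of two independent experiments, each performed in duplicate.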

`OB(O)/C=C/c1ccc(-c2ccccc2)cc1` gave an IC50 [1] of 14 nM.

In the case of `OB(O)c1cc2ccccc2o1`, the Activity [2] is reported as 8.4%, the IC50 [1] is reported as 330 nM and the IC50 (Monoglyceride lipase) is reported as 100 µM.

`COc1ccc(B(O)O)cc1` gave an IC50 [1] of 2000 nM and an inhibition [3] of 11%.

`OB(O)c1ccc(F)nc1` gave an IC50 [1] of 10000 nM and an inhibition [3] of 2%.

Work on `N#Cc1cccc(B(O)O)c1` yielded an IC50 [1] of 1600 nM and an inhibition [3] of 21%.

For `OB(O)c1cccc(-c2ccccc2)c1`, the IC50 [1] was 130 nM.

Molecule `OB(O)c1ccc(F)cc1` has an IC50 [1] of 1500 nM and an inhibition [3] of 3%.

With `OB(O)c1cc2ccccc2s1` the IC50 [1] was 150 nM and the IC50 (Monoglyceride lipase) was 32 µM.

`O=[N+]([O-])c1ccc(B(O)O)cc1` gave an IC50 [1] of 210 nM and an inhibition [3] of 43%.

For `OB(O)c1ccccc1` [PHENYLBORONIC ACID], the IC50 [1] was 2600 nM and the Activity [3] was “inactive”.

`CCCCCCCCCc1ccc(B(O)O)cc1` gave an IC50 [1] of 9.1 nM and an IC50 (Monoglyceride lipase) of 7.9 µM.

Molecule `OB(O)c1ccc(-c2ccccc2)cc1` [BIPHENYLBORONIC ACID] has an IC50 [1] of 21 nM.

For `OB(O)c1cccc(C(F)(F)F)c1`, the IC50 [1] was 80 nM and the IC50 (Monoglyceride lipase) was 38 µM.

For `OB(O)c1ccc(C(F)(F)F)cc1`, the IC50 [1] was 36 nM.

For `COc1cccc(B(O)O)c1`, the inhibition [3] was 7%.

`OB(O)c1ccccc1F` showed an IC50 [1] of 710 nM and an inhibition [3] of 13%.

`OB(O)c1ccccc1C(F)(F)F` showed an IC50 [1] of 68000 nM and an inhibition [3] of 20%.

`CCOC(=O)c1cccc(B(O)O)c1` showed an IC50 [1] of 120 nM and an inhibition [3] of 34%.

For `OB(O)c1ccccc1-c1ccccc1`, the IC50 [1] was 110000 nM and the inhibition [3] was 2%.

Molecule `N#Cc1ccc(B(O)O)cc1` has an IC50 [1] of 290 nM and an inhibition [3] of 36%.

In the case of `COc1ccccc1B(O)O`, the IC50 [1] is reported as 13000 nM and the inhibition [3] is reported as 11%.
